In the library only some 2.3% were active in any assay of this set; here they are far more common.
TRPC6 act – activates the mouse TRPC6 cation channel. HEK293-TRPC6 membrane potential dye fluorescence; active compounds read high. B-score at 10 µM. 310,000 compounds, 0.13% hits;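 active = B-score of the integrated fluorescence ratio above library mean plus 3 SD, and starting fluorescence ratio within library mean plus 5 SD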;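 also: higher score means more depolarization so channel activation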
TRPC6 inh – blocks the mouse TRPC6 cation channel; B-score at 10 µM; AID 2553; Q61143; 310,000 compounds, 1.1% hits; HEK293-TRPC6, membrane potential dye, ACh-evoked depolarization; active compounds read low;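 active = B-score under library mean minus 3 SD, initial fluorescence not abnormally high, positive integrated signal ratio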;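 also: B-score derived from integrated fluorescence ratio over the kinetic read; more negative B-score means stronger inhibition of depolarization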
TRPC4 inh – inhibitors of mouse TRPC4 channel | HEK293 TRPC4beta/mu-opioid, DAMGO-evoked Fluo4 calcium flux; active compounds read low | AID 2247 | B-score at 10 µM | Q9QUQ5 | 300,000 compounds, 0.39% hits;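 active = B-score over 3 SD under the library average, no early fluorescence shift, positive overall ratio signal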
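Assay system: HEK293 cells with stable TRPC4beta plus mu-opioid receptor expression. Dosing: single dose. Measured by: Fluo4 Ca2+ flux fluorescence. Also added: DAMGO in two steps, submaximal then maximal. Read-out: B score from integrated Fluo4 fluorescence ratio.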
TRPC4 potent – allosteric potentiators of mouse TRPC4 channel | 310,000 compounds, 0.42% hits | HEK293 TRPC4beta/mu-opioid, DAMGO EC20, Fluo-4 Ca2+ flux; active compounds read high | Q9QUQ5 | B-score at 10 µM;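 active = B-score of calcium response area above 5 SD of library B-scores, with initial fluorescence ratio within 5 SD of library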;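 also: B-score of integrated fluorescence ratio over time as area under calcium response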
TRPC4 act – activators of mouse TRPC4 channel. AID 2237. Q9QUQ5. B-score at 10 µM. HEK293 TRPC4beta/mu-opioid, Fluo4 calcium fluorescence; active compounds read high. 310,000 compounds, 0.49% hits;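 active = B-score above 5 SD of library B-scores, and initial fluorescence ratio not above library mean plus 5 SD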;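 also: positive B-score marks a calcium rise read as TRPC4 activation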
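System: HEK293 cells stably co-expressing mouse TRPC4beta and mu-opioid receptor; Schedule: Fluo4 dye loading 45 min at room temperature, 110 s recording; Detection: Fluo4 fluorescence, kinetic; Evaluation: B-scored integrated calcium fluorescence ratio; Controls: buffer (low) and maximal DAMGO (high).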
Active calls of the source: *; i = inactive.

SMILES	TRPC6 act	TRPC6 inh	TRPC4 inh	TRPC4 potent	TRPC4 act
CN(C)CCCNC(=S)NCC(c1ccc(Cl)cc1Cl)c1c[nH]c2ccccc12 (configuration not stated)	i	i	i	12*	i
CCOC(=O)Cc1csc(NC(=O)NC2(C(F)(F)F)Oc3cc(Cl)c(Cl)cc3O2)n1	i	i	-7*	i	i
CCc1ccc(N/C(SC)=C(/C#N)C(N)=O)cc1	i	i	i	i	i
Cc1c(C=Nc2ccc(S(=O)(=O)N(C)C)cc2)c(O)[nH]c(=O)c1C#N	i	i	i	i	i
O=C(O)c1ccc(NC2=Nc3cccc4cccc2c34)cc1	i	i	i	i	i
CCOc1ccc(S(=O)(=O)N(C)c2ccc(OCC(=O)NCc3ccc(C(=O)OC)cc3)cc2)cc1	i	i	i	i	i
S=C1NC(c2ccccc2)=NCN1c1ccc(Cl)cc1	i	i	i	10*	i
Cc1c(-c2nnc(SCC(=O)O)n2-c2ccccc2Br)nnn1-c1ccccc1	i	i	i	i	i
O=C(O)CCN=CC1=C(O)CC(c2ccccc2)CC1=O (configuration not stated)	i	i	i	i	i
Cc1ccc(C(=O)O)cc1NC(=S)NC(=O)c1ccc(COc2ccccc2)cc1	i	i	i	i	i
CCCCCCCc1nc2sc3c(c2c(=O)n1N)CC(C)(C)OC3	i	i	i	i	i
Cc1ccccc1C(=O)Nc1nnc(SCC(=O)NCc2ccco2)s1	i	i	i	i	i
COCCn1c(SCc2ccc(F)cc2)nc2c1c(=O)[nH]c(=O)n2C	i	i	i	i	i
COc1cc(/C=N/NC(=O)COc2ccc(-n3cnnn3)cc2)ccc1OCC(N)=O	i	i	i	i	i
COc1cccc(-c2nc3ccc(C(=O)NC(C)Cc4cccnc4)cc3o2)c1 (configuration not stated)	i	i	i	i	i
COc1ccc(N2CCN(C(CNC(=O)C(C)C)c3ccc4c(c3)OCO4)CC2)cc1 (configuration not stated)	i	i	i	i	51*
C#CC[N+]1(CC#Cc2cccc(C)c2)CCCCC1	i	i	i	i	i
O=C(c1ccc2c(c1)OCO2)N(c1ccc(Br)cc1)C1C=CS(=O)(=O)C1 (configuration not stated)	i	i	i	i	i
Cc1cc(Nc2cccc(Br)c2)c2ccccc2n1	i	i	i	i	i
CN1CCN(CC(=O)Nc2c(C#N)cnn2-c2ccccc2)CC1	i	i	i	i	59*
Fc1ccc(COc2ccccc2CNCc2ccncc2)cc1	i	i	i	i	i
Cc1ccc(C(=O)NNC(=O)c2cccc(C)c2)cc1	i	i	i	i	i
CN(CCOc1ccc(Cl)cc1)CC(O)c1ccccc1 (configuration not stated)	i	i	i	i	126*
Clc1ccc(OCCn2ccnc2)cc1Cl	i	i	i	14*	57*
CCOC(=O)c1ccc2nc(C)cc(Nc3cccc(C(=O)O)c3)c2c1	i	i	i	i	i
SMILES	TRPC6 act	TRPC6 inh	TRPC4 inh	TRPC4 potent	TRPC4 act
O=C(c1ccco1)N1CCN(C(=S)Nc2ccc(Br)cc2Cl)CC1	i	i	i	i	i
CC(=O)c1cccc(OCC(O)CNCCc2ccc(Cl)cc2)c1 (configuration not stated)	i	i	i	10*	i
COc1ccc(C(=O)NNC(=S)NC(=O)c2cccs2)cc1	i	i	i	i	85*
COc1ccc(C2C(C(C)=O)=C(O)C(=O)N2c2ccc(Br)cc2)cc1 (configuration not stated)	i	i	-5*	i	i
Cc1cccc(NC(=S)NCC(c2ccccc2)N(C)C)c1 (configuration not stated)	i	i	i	i	231*
CC1(C)CC2CC(C)(CN2C(=O)c2cc(-c3ccc(O)cc3)on2)C1 (configuration not stated)	i	i	-6*	i	i
COCCn1c(=O)c2c(nc3n2CC(C)CN3Cc2ccccc2)n(C)c1=O (configuration not stated)	i	i	i	i	i
Clc1ccc(-n2cc(-c3ccc(Br)cc3)[n+]3c2CCCCC3)cc1	i	i	-6*	i	i
O=C(c1cccc(Cl)c1)C1CCCN(S(=O)(=O)c2ccccc2)C1 (configuration not stated)	i	i	i	i	i
CC1CCCN(CCCN2C(=O)C3C(C(=O)Nc4ccc(Cl)cc4)C4C=CC3(O4)C2C(=O)NC2CCCCC2)C1 (configuration not stated)	i	i	-6*	i	i
O=C(CC1C(=O)NCCN1Cc1c(F)cccc1Cl)NCCCN1CCCC1=O (configuration not stated)	i	i	i	i	i
COc1ccc(CN(C)CC(=O)Nc2sc3c(c2C#N)CCC3)cc1OC	i	i	-6*	i	i
Cc1cc(NC(=O)c2cc(-c3cccs3)nc3ccccc23)no1	i	i	-6*	i	i
CC(C)(C)c1ccc(C(=O)C2CCCN(C(=O)CCn3cncn3)C2)cc1 (configuration not stated)	i	i	i	i	i
CC1CCc2sc3ncnc(N4CCOCC4)c3c2C1 (configuration not stated)	i	i	-6*	i	i
O=C(/C=C/c1cccs1)NC(=S)NNC(=O)c1ccccc1O	i	i	i	i	47*
Fc1cc(F)c(NC(=S)N2CCOCC2)c(F)c1	i	i	i	i	i
Cc1ccc(NC(=S)NC2CC3CCC(C2)N3Cc2ccco2)c(C)c1 (configuration not stated)	i	i	i	i	116*
COc1ccc(-c2cc(-c3cc(OC)ccc3O)[nH]n2)cc1	i	i	i	i	i
CCc1ccc2nc3nc(C)cc(C)c3c(N)c2c1	i	i	-6*	i	i
O=C(CNC(=O)C1CCCCC1)NNC(=O)c1ccccc1Br	i	i	i	i	i
